The subject of series [1] is K562. Kind of series: Percentage of the dead cells of K-562 cells was determined for the compound. It counts as ADME, cell-based. The note with it: human. The gist of the method:
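Doxorubicin-resistant K 562 cells were exposed to compound at 1 µM, and viability was scored by trypan blue exclusion. Dead cells above 20% counted as toxic.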

The test system of series [2] is K562. Kind of series: The efficacy in reverting MDR was evaluated on human erythroleukemia K-562 cell line. It counts as functional. The gist of the method:
(§1)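 Doxorubicin-resistant and sensitive K 562 cells in exponential growth were used in pH 7.25 HEPES buffer at 37 °C in quartz cuvettes. Pirarubicin uptake was followed as the fall in fluorescence at 590 nm (ex 480 nm). Steady-state nuclear pirarubicin was measured across a range of inhibitor concentrations. α = (CnRi − CnRo)/(CnS − CnRo); αmax is the maximal α, and [i]0.5 is the concentration giving α = 0.5 (mean ± SEM).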

The species entered for series [3] is Cavia porcellus. Description: Decrease in developed tension of the left atrium of guinea pig expressed as the negative inotropy. It counts as functional, Cardiac atrium. Details: concentration or dose not given beside the values. The gist of the method:
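Isolated guinea pig left atrium, electrically driven at 1 Hz. Read-out is the fall in developed tension at 5 × 10^-5 M, given as percent change from control (n = 5-6).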

Series [4] is filed under the species Cavia porcellus. Kind of series: Decrease in atrial rate of the right atrium of guinea pig expressed as the negative chronotropy. Also noted: concentration or dose not given beside the values.
The species entered for series [5] is Cavia porcellus. Kind of series: Potency expressed as EC30 for the negative chronotropic activity. It counts as functional.
Series [6] is filed under the species Cavia porcellus. Kind of series: Potency expressed as EC50 for the negative inotropic activity; 'i' means Inactive. It counts as functional.
Series [7] is filed under the species Cavia porcellus. Description: Percent inhibition of calcium-induced contraction on K+ depolarized guinea pig aortic strip. It counts as functional, Aorta. Also noted: concentration or dose not given beside the values.
The subject of series [8] is K562. Kind of series: Potency that causes a half maximal increase in nuclear concentration of pirarubicin. It counts as functional, Homo sapiens.
For series [9], the species on record is Cavia porcellus. Kind of series: Potency expressed as IC50 for the vasorelaxant activity. It counts as functional.
The species entered for series [10] is Cavia porcellus. Kind of series: Potency expressed as EC50 for the negative inotropic activity. It counts as functional.
The species entered for series [11] is Cavia porcellus. Description: Potency expressed as IC50 for the vasorelaxant activity; 'i' means inactive. It counts as functional.
The species entered for series [12] is Cavia porcellus. Description: Potency expressed as EC30 for the negative chronotropic activity; 'i' means Inactive. It counts as functional.
The species entered for series [13] is Cavia porcellus. Kind of series: Decrease in developed tension of the right atrium of guinea pig expressed as the negative chronotropy. It counts as functional, Cardiac atrium. Details: scale not given: the % may be the effect or the level left. The gist of the method:
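Spontaneously beating isolated guinea pig right atrium. Read-out is the fall in atrial rate at 5 × 10^-5 M (10^-5 M for some compounds), given as percent change from control (n = 7-8).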

The species named for series [14] is Cavia porcellus. Kind of series: Potency expressed as IC50 for the vasorelaxant activity. It counts as functional.
Series [15] is filed under the species Cavia porcellus. Kind of series: Potency expressed as EC30 for the negative chronotropic activity. It counts as functional.
Series [16] relates to K562. Kind of series: Potency that causes half maximal increase in nuclear concentration of pirarubicin; 'i' means Inactive. It counts as functional, cell-based. The note with it: Homo sapiens. The gist of the method:
as §1

The source made the active and inactive calls. The rule behind the calls is not given here.

`C=CCNc1nc(NCC=C)nc(N2CCC(NCCCC(C#N)(c3ccc(OC)c(OC)c3)C(C)C)CC2)n1.Cl` (configuration not stated) showed a Dead cells with K562 [1] of 0%. Besides, the Alpha max in the series on K562 [2] is given as 0.9. For the same molecule, the Activity is given as 39% in the series filed under Cavia porcellus [3], 87% in the series filed under Cavia porcellus [4] and 62% in the series filed under Cavia porcellus [7]. Besides, the EC30 in the series filed under Cavia porcellus [5] came out at 1750 nM. The EC50 entry in the series listed under Cavia porcellus [6] was “Not Active”. In the series with K562 [8], this molecule came in with a Potency of 1600 nM. The same molecule returned an IC50 in the series listed under Cavia porcellus [9] of 3450 nM.
The molecule `Cl.N#CC(CCCNC12CC3CC(CC(C3)C1)C2)(c1ccccc1)c1ccccc1` displayed a half-maximal effective concentration (EC50) in the series listed under Cavia porcellus [10] of 1030 nM. In addition, the Dead cells in the series on K562 [1] amounted to 0%. Besides, in the series on K562 [2], the Alpha max was found to be 0.8. The figures for the Activity in the series listed under Cavia porcellus [3], in the series filed under Cavia porcellus [4] and in the series filed under Cavia porcellus [7] were 80%, 69% and 55%, respectively. The concentration for an effect of 30% (EC30) in the series listed under Cavia porcellus [5] stood at 1260 nM. The same molecule came in with a Potency with K562 [8] of 500 nM. The molecule further showed a half-maximal inhibitory concentration (IC50) in the series filed under Cavia porcellus [9] of 3490 nM.
`COc1ccc(C(C#N)(CCCN(C)Cc2c3ccccc3cc3ccccc23)C(C)C)cc1OC.Cl` (configuration not stated) gave an EC50 in the series listed under Cavia porcellus [10] of 650 nM. Moreover, the IC50 entry in the series filed under Cavia porcellus [11] is given as “Inactive”. The molecule further registered a Dead cells with K562 [1] of 3%. This molecule returned an Alpha max in the series with K562 [2] of 0.5. The values for the Activity in the series filed under Cavia porcellus [3], in the series listed under Cavia porcellus [7] and in the series listed under Cavia porcellus [13] were 85%, 9% and 19%, respectively. Moreover, the EC30 entry in the series listed under Cavia porcellus [12] was “inactive”. Moreover, the Potency in the series on K562 [8] turned out to be 2500 nM.
In the series filed under Cavia porcellus [10], `COc1ccc(C(C#N)(CC#CCNCC(c2ccccc2)c2ccccc2)C(C)C)cc1OC.Cl` (configuration not stated) showed an EC50 of 1060 nM. The molecule also came in with a Dead cells in the series on K562 [1] of 20%. Besides, the Alpha max in the series on K562 [2] worked out at 0.7. In addition, the Activity in the series listed under Cavia porcellus [3] stood at 61%; in the series listed under Cavia porcellus [4], 67%; in the series listed under Cavia porcellus [7] it was 54%. In the series filed under Cavia porcellus [5], this molecule had an EC30 of 830 nM. For the same molecule, the Potency in the series with K562 [8] came to 100 nM. Besides, in the series listed under Cavia porcellus [9], the IC50 was found to be 4120 nM.
In the series with K562 [1], `COc1ccc(C(C#N)(CCCNC23CC4CC(CC(C4)C2)C3)C(C)C)cc1OC.Cl` (configuration not stated) returned a Dead cells of 0%. In addition, in the series on K562 [2], the Alpha max worked out at 0.7. The results for the Activity in the series filed under Cavia porcellus [3], in the series listed under Cavia porcellus [4] and in the series filed under Cavia porcellus [7] were 45%, 80% and 81%, respectively. For the same molecule, the IC50 in the series listed under Cavia porcellus [14] amounted to 7150 nM. In the series filed under Cavia porcellus [6], the EC50 result is given as “Not Active”. This molecule also came in with a 30% effect concentration (EC30) in the series listed under Cavia porcellus [15] of 1700 nM. Further, in the series with K562 [8], the Potency came out at 2000 nM.
For `COc1ccc(C(C#N)(CCCN(C)C23CC4CC(CC(C4)C2)C3)C(C)C)cc1OC.Cl` (configuration not stated), in the series on K562 [16], the Potency entry is “inactive”. Besides, the EC50 in the series listed under Cavia porcellus [10] turned out to be 3990 nM. In addition, the Activity is on record as 80% in the series listed under Cavia porcellus [3], 81% in the series listed under Cavia porcellus [4] and 65% in the series filed under Cavia porcellus [7]. Further, in the series listed under Cavia porcellus [5], the EC30 came to 910 nM. The molecule also had an IC50 in the series filed under Cavia porcellus [9] of 3800 nM.

These data come from ChEMBL document CHEMBL1132206, “Design, synthesis, and in vitro activity of catamphiphilic reverters of multidrug resistance: discovery of a selective, highly efficacious chemosensitizer with potency in the nanomolar range” (J Med Chem, 1999).
